High-throughput results from PubChem.
Shown are actives, neighbours in structure and some others; about 2.1% of the full set was active somewhere.
PKA-R2B activ: activators of human PKA-R2B complex. P22694+P31323. PKA-R2B holoenzyme dissociation, Cy5-IP20 fluorescence polarization; R2B truncated from residue 108, S112A mutant; 0% DMSO only, 100% 113 µM cGMP. activation, % at 11.4 µM. actives 0.079% (n = 340,000);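 active = activation above a cutoff set at the mean over all compounds plus 3 SD, cut at about 18% in these data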;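 note: higher means more holoenzyme dissociation and a rise in polarization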
PKA-R1A act: activators of PKA-R1A complex. AID 504707. PKA-R1A dissociation, Cy5-IP20 fluorescence polarization; scaled: DMSO 0%, 113 µM cGMP 100%. actives 0.083% (n = 340,000). P00514+P68181. activation, % at 11.4 µM;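 active = percent activation above the mean of all tested compounds plus 3 SD, cut at about 19% in these data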;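 note: higher means more PKAc released from R1A so a rise in polarization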
SR-BI HDL uptake: blocks mouse SR-BI lipid uptake from DiI-HDL | Q61009 | ldlA[mSR-BI] CHO cells, DiI-HDL uptake fluorescence, 3 h | inhibition, % at 12.5 µM | actives 0.96% (n = 320,000) | AID 488896;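 active = mean replicate inhibition of at least 70% and a set share of replicates each scoring 70 or more; inconclusive = meets just one of the two criteria; inactive = fails both criteria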
SR-BI uptake up: enhances SR-BI lipid uptake from DiI-HDL; activation, % at 12.5 µM; actives 0.096% (n = 320,000); CHO ldlA[mSR-BI] cells, DiI-HDL uptake fluorescence, 3 h; 100 = double the neutral-control signal;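 active = mean replicate activation of at least 60% and every replicate at or above 60%; inconclusive = mean or all-replicate condition met, but not both; inactive = mean below 60% and not all replicates reaching 60%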
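Test system: SR-BI-overexpressing, LDLR-lacking CHO cells; Medium: Ham's F12 with 0.5% BSA, HEPES 25 mM, pH 7.4; Schedule: 3 h, 37 °C; Technique: bottom-read fluorescence, 550/595 nm.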
dFosB act: enhances mouse delta FosB homodimer DNA binding; actives 0.99% (n = 340,000); activation, % at 25 µM; purified delta FosB, TAMRA-CDK5 oligo fluorescence polarization; percent of positive-control signal above neutral wells;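 active = mean activation above about 17%, with every replicate also reaching it, limit read from the data, passing the limit was not always enough; inconclusive = only one of the two conditions met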
CDK5 inh: CDK5/p35 (human) kinase inhibition | actives 0.01% (n = 330,000) | inhibition, % at 10 µM | Q00535+Q15078 | AID 488839 | Recombinant CDK5/p35, ADP-Glo luminescence, 60 min;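 active = highest replicate inhibition of at least 50% and at least 75% of replicates reaching 50%; inconclusive = only one of the two criteria met; inactive = both criteria failed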
Target sequence (Q00535 whole entry, looked up): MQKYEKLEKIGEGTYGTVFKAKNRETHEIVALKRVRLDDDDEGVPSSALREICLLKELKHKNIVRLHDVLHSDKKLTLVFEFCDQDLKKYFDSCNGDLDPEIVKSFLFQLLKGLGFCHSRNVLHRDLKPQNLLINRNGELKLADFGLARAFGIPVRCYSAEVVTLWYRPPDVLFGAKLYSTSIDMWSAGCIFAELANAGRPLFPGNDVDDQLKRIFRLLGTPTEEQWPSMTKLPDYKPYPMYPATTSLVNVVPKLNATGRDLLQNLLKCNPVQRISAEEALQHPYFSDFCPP
Target sequence (Q15078 whole entry, looked up): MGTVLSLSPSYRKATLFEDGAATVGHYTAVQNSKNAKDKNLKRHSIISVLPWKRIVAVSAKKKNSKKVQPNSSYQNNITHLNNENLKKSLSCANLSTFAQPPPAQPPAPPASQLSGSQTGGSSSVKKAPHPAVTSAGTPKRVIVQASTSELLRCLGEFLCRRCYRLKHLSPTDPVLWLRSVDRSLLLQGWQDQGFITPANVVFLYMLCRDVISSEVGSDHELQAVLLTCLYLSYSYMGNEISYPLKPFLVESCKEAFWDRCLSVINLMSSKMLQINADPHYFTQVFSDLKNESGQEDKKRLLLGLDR
Of the large screens only hits and unclear results are named; the others gave an inactive call; ! = repeats disagree.

COc1ccc(OC)c(NC(=O)c2ccc(OCC(=O)N3CCOCC3)c(OC)c2)c1	SR-BI HDL uptake 73
O=C(Nc1ccc(N2CCN(C(=O)c3ccco3)CC2)c(Cl)c1)c1cc2ccccc2o1	SR-BI HDL uptake 82
COc1cc(NC(=O)C2C3CCC(O3)C2C(=O)O)cc(OC)c1 (stereo not drawn)	none
COCCCNc1nc(-c2ccc(Cl)cc2)nc2ccccc12	SR-BI HDL uptake 86
Cc1cc2ccccn2c1C(=O)c1cc([N+](=O)[O-])cc([N+](=O)[O-])c1	SR-BI HDL uptake 82
COc1ccc2c(Cl)c(C(=O)OCC(=O)c3ccc4c(c3)NC(=O)CO4)sc2c1Cl	none (no result: SR-BI HDL uptake, SR-BI uptake up)
CN(C)c1ccc(/C=C/c2cc[n+](C)cc2)cc1	dFosB act 32
CCN1C(=O)/C(=C2/Sc3ccc(OC)cc3N2C)SC1=Nc1cccc(O)c1	SR-BI HDL uptake 94
Oc1ccc2ccccc2c1-c1sc(Nc2ccccc2)n[n+]1-c1ccc(F)cc1	none
Nc1cc(Cl)ccc1C(=O)OCC(=O)NCc1cccs1	none
CCCc1ccc(-c2cc(C(=O)N/N=C/c3ccc([N+](=O)[O-])o3)c3ccccc3n2)cc1	SR-BI HDL uptake 95.0
CSc1sc(-c2ccnc(SCCS(C)(=O)=O)n2)c(-c2ccccc2)c1C#N	none
COc1cccc(/C=C/C(=O)NCc2cn3cc(Cl)ccc3n2)c1	dFosB act 17.4
NC(=S)n1[nH]c(-c2ccc([N+](=O)[O-])cc2)c(N=Nc2cccc([N+](=O)[O-])c2)c1=O	SR-BI HDL uptake 87
CCOc1ccc2oc(C(=O)NNC(=O)c3ccccc3O)c(C)c2c1	SR-BI HDL uptake 131
COc1ccc(-c2csc(Nc3ccc(S(N)(=O)=O)cc3)n2)cc1	SR-BI uptake up 108
O=C(NNC1=C(C(=O)C(F)(F)F)CCC1)c1ccc(Br)cc1	SR-BI HDL uptake 105
COc1ccc(S(=O)(=O)N(CC(=O)N2CCCCCC2)c2ccccc2OC)cc1	none (no result: SR-BI HDL uptake, SR-BI uptake up)
C(=N\c1c(-c2ccccc2)nc2n1CCS2)/c1ccccc1	none
O=C(NCCCNC(=O)c1c(F)cccc1F)c1c(F)cccc1F	SR-BI HDL uptake 78
Oc1ccccc1C1=NN(c2ccccc2)C(c2ccc(F)cc2)C1 (stereo not drawn)	SR-BI HDL uptake 74
Cc1ccc(OCc2nnc(SCC(=O)N3C(C)CCCC3C)o2)cc1 (stereo not drawn)	none
CC1CCCCC1NC(=O)c1cc(Cl)nc2ccccc12 (stereo not drawn)	none (no result: SR-BI HDL uptake, SR-BI uptake up, dFosB act, CDK5 inh)
Fc1cccc(-c2cc3nc4c(c(N5CCOCC5)n3n2)CCCC4)c1	SR-BI HDL uptake 71.5
Cc1ccc(-c2cc(C(F)F)nc(NCC3CCCO3)n2)cc1 (stereo not drawn)	SR-BI uptake up 223.5
COc1cc(-c2noc(C)c2/C=C/c2cccc([N+](=O)[O-])c2)cc(OC)c1OC	SR-BI HDL uptake 81.0
O=C(NNC(=S)Nc1ccccc1)c1cc(-c2cccnc2)nc2ccccc12	none
CC(=O)c1ccc(N2CCN(C(=O)/C=C/c3ccc(S(=O)(=O)N4CCOCC4)cc3)CC2)cc1	none
CCOC(=O)c1c(NC(=O)C(=O)N/N=C/c2ccccc2O)sc2c1CCCCC2	SR-BI HDL uptake 127
COc1cc(C(=O)Nc2ccc(-c3nc4cc(C)ccc4o3)c(O)c2)cc(OC)c1OC	dFosB act 26.9
O=C(O)c1ccccc1C(=O)c1ccc(F)c(F)c1	none
CCOC(=O)c1cc(C)n(CCc2ccccc2)c1C	SR-BI HDL uptake 80
COc1cc(OC)cc(C(=O)Nc2cccc(C(C)=O)c2)c1	none
COc1cc(NC(=O)C2=COCCO2)c(OC)cc1Cl	none
C/C(=N\NC(=O)c1ccncc1)c1ccc(N2CCOCC2)cc1	none
O=C(Nc1ccc(Cl)c(Cl)c1)N1CCCCCC1	none
CCc1cc2c(=O)c(-c3ccc4c(c3)OCCO4)coc2c(CN2CCCCC2C)c1O (stereo not drawn)	none
COc1ccc(Cc2nnc(SCC(=O)NC3(C#N)CCCCC3)n2N)cc1	none
COc1cc2[nH]c(=S)n(Cc3cccs3)c(=O)c2cc1OC	dFosB act 19
O=C(N/N=C/c1cn(-c2ccccc2)nc1-c1ccc(F)cc1)c1ccc(Br)o1	SR-BI HDL uptake 87.0
COC(=O)[C@@]1(C)[C@H]2C(=O)N(C)C(=O)[C@H]2[C@H]2CN=C(SC)N21	none
CCN(Cc1ccncc1)Cc1ccc(Br)cc1	none
CCc1cccc(C)c1NC(=O)CSc1nnc(CCCOc2ccc(Cl)cc2Cl)n1C	SR-BI HDL uptake 75.4
COc1ccc(NS(=O)(=O)c2cccc(C(=O)N/N=C/c3cn(-c4ccccc4)nc3-c3ccccc3)c2)cc1	SR-BI HDL uptake 96.5, dFosB act inconclusive
O=C(COc1cc(F)ccc1[N+](=O)[O-])NCC1CCCO1 (stereo not drawn)	none
O=C(COC(=O)Cn1nnc(-c2ccccc2)n1)Nc1cc(F)ccc1F	none
COc1ccc(-c2sc3ccc(OC)cc3c2C#CCCO)cc1	none
Cc1cc(C)n(CCCNC(=O)CCNS(=O)(=O)c2ccccc2C(F)(F)F)n1	none
CC[n+]1ccc(/C=C/c2ccc(N(C)C)cc2)c2ccccc21	dFosB act 47
COc1ccc(NS(=O)(=O)c2cccc(C(=O)NNC(=O)c3ccccc3O)c2)cc1	SR-BI HDL uptake 72.3
Cc1ccccc1C(=O)Nc1ccc(C(=O)N/N=C/c2ccc(F)cc2)cc1	SR-BI HDL uptake 84
Cc1cc(C(=O)Nc2sc3c(c2C#N)CCCC3)no1	none
COCCNc1nc(-c2ccccc2)nc2ccccc12	none
O=C(NC(=S)NNC(=O)c1ccccc1O)c1ccccc1	SR-BI HDL uptake 99.5
COc1ccc2c(c1)-c1nc(NC(=O)c3ccco3)sc1CC2	SR-BI HDL uptake 77.6
CSc1cccc(NC(=O)CCn2c(=O)c3cccn3c3cccnc32)c1	SR-BI HDL uptake 77.2
Cc1ccc(CNC(=O)c2cc3c(-c4ccc(Cl)cc4)nn(C)c3s2)o1	SR-BI HDL uptake 76
Cc1ccc(-c2nn3c(C)nnc3s2)cc1NC(=O)c1ccc(Br)o1	none
Cc1cc(N/N=C/c2ccc3c(c2)OCO3)nc2ccccc12	dFosB act 61
